In brackets after ≈: the same amount, converted by molar mass.
Key:
Assay type in all cases: functional
Enterococcus faecalis = experiment: Antibacterial activity tested against Streptococcus faecalis LEP Br
How it was run: (§1)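 MICs (µg/mL) determined by conventional agar dilution against a panel of eight Gram-negative and five Gram-positive reference strains.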

Enterobacter cloacae = experiment: Antibacterial activity tested against Enterobacter cloacae OMNFI 174
[1] = system: Staphylococcus epidermidis; experiment: Antibacterial activity tested against Staphylococcus epidermidis CPHL A2; how it was run: as §1
[2] = Geometric mean of antibacterial activity (Gram -ve bacteria) of the compound
How it was run: (§2)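 Geometric means calculated from agar-dilution MICs (µg/mL), taken separately across the five Gram-positive and the eight Gram-negative panel strains.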

Providencia stuartii = experiment: Antibacterial activity tested against Providencia stuartii CNUR 5; how it was run: as §1
Escherichia coli [3] = experiment: Antibacterial activity tested against Escherichia coli ISF 432; how it was run: as §1
Staphylococcus aureus [4] = experiment: Antibacterial activity against Staphylococcus aureus MPR 5; how it was run: as §1
Bacteria = experiment: Geometric mean of antibacterial activity (Gram +ve bacteria) of the compound; how it was run: as §2
Proteus vulgaris = experiment: Antibacterial activity tested against Proteus vulgaris CNUR 5; how it was run: as §1
Pseudomonas aeruginosa = experiment: Antibacterial activity tested against P. ae (Pseudomonas aeruginosa) ATCC 9027; how it was run: as §1
Klebsiella pneumoniae = experiment: Antibacterial activity tested against Klebsiella pneumoniae (Klebsiella pneumoniae) ATCC 10031; how it was run: as §1
Staphylococcus aureus [5] = experiment: Antibacterial activity against Staphylococcus aureus ATCC 6538; how it was run: as §1
[6] = system: Staphylococcus epidermidis; experiment: Antibacterial activity tested against Staphylococcus epidermidis HCF Berset C; how it was run: as §1
Shigella = experiment: Antibacterial activity tested against Shigella enteritidis; how it was run: as §1
Escherichia coli [7] = experiment: Antibacterial activity tested against Escherichia coli ATCC 8739; how it was run: as §1

SMILES	MIC (Enterococcus faecalis) [µg/mL]	MIC (Enterobacter cloacae) [µg/mL]	MIC [1] [µg/mL]	MIC (Providencia stuartii) [µg/mL]	MIC (Escherichia coli [3]) [µg/mL]	MIC (Staphylococcus aureus [4]) [µg/mL]	MIC (Proteus vulgaris) [µg/mL]	MIC (Klebsiella pneumoniae) [µg/mL]	MIC (Staphylococcus aureus [5]) [µg/mL]	MIC [6] [µg/mL]	MIC (Shigella) [µg/mL]	MIC (Escherichia coli [7]) [µg/mL]	Geometric mean [2]	Geometric mean (Bacteria)	MIC (Pseudomonas aeruginosa) [µg/mL]
CN1CCN(c2cc3c(cc2N)c(=O)c(C(=O)O)cn3-c2ccc(F)cc2)CC1	64 (≈ 161 µM)	4 (≈ 10.1 µM)	8 (≈ 20.2 µM)	4 (≈ 10.1 µM)	0.125 (≈ 0.315 µM)	4 (≈ 10.1 µM)	128 (≈ 323 µM)	0.125 (≈ 0.315 µM)	8 (≈ 20.2 µM)	8 (≈ 20.2 µM)	4 (≈ 10.1 µM)	0.125 (≈ 0.315 µM)	1.834	10.556	8 (≈ 20.2 µM)
Cc1c(N2CCN(C)CC2)c(N)cc2c(=O)c(C(=O)O)cn(-c3ccc(F)cc3)c12	128 (≈ 312 µM)	16 (≈ 39 µM)	128 (≈ 312 µM)	16 (≈ 39 µM)	1 (≈ 2.44 µM)	128 (≈ 312 µM)	> 128	1 (≈ 2.44 µM)	64 (≈ 156 µM)	128 (≈ 312 µM)	16 (≈ 39 µM)	1 (≈ 2.44 µM)	9.513	111.43	128 (≈ 312 µM)
Cc1c(N2CCN(C)CC2)c(N)cc2c(=O)c(C(=O)O)cn(-c3ccc(O)cc3)c12	64 (≈ 157 µM)	8 (≈ 19.6 µM)	8 (≈ 19.6 µM)	8 (≈ 19.6 µM)	0.125 (≈ 0.306 µM)	16 (≈ 39.2 µM)	> 128	0.25 (≈ 0.612 µM)	16 (≈ 39.2 µM)	16 (≈ 39.2 µM)	4 (≈ 9.79 µM)	0.125 (≈ 0.306 µM)	2.378	18.37	8 (≈ 19.6 µM)
CC1CN(c2cc3c(cc2N)c(=O)c(C(=O)O)cn3C2CC2)CC(C)(C)N1 (stereo not given)	32 (≈ 86.4 µM)	0.5 (≈ 1.35 µM)	2 (≈ 5.4 µM)	4 (≈ 10.8 µM)	0.03 (≈ 0.081 µM)	8 (≈ 21.6 µM)	64 (≈ 173 µM)	0.03 (≈ 0.081 µM)	8 (≈ 21.6 µM)	4 (≈ 10.8 µM)	0.25 (≈ 0.675 µM)	0.03 (≈ 0.081 µM)	0.451	6.964	2 (≈ 5.4 µM)
COc1ccc(-n2cc(C(=O)O)c(=O)c3cc(N)c(N4CCN(C)CC4)c(C)c32)cc1	128 (≈ 303 µM)	> 128	128 (≈ 303 µM)	128 (≈ 303 µM)	16 (≈ 37.9 µM)	64 (≈ 151 µM)	128 (≈ 303 µM)	16 (≈ 37.9 µM)	64 (≈ 151 µM)	64 (≈ 151 µM)	> 128	> 128	76.109	84.45	> 128

The next lines start with results.

MIC (Enterococcus faecalis) [µg/mL]	MIC (Enterobacter cloacae) [µg/mL]	MIC [1] [µg/mL]	MIC (Providencia stuartii) [µg/mL]	MIC (Escherichia coli [3]) [µg/mL]	MIC (Staphylococcus aureus [4]) [µg/mL]	MIC (Proteus vulgaris) [µg/mL]	MIC (Klebsiella pneumoniae) [µg/mL]	MIC (Staphylococcus aureus [5]) [µg/mL]	MIC [6] [µg/mL]	MIC (Shigella) [µg/mL]	MIC (Escherichia coli [7]) [µg/mL]	SMILES	Geometric mean [2]	Geometric mean (Bacteria)	MIC (Pseudomonas aeruginosa) [µg/mL]
2 (≈ 5.06 µM)	4 (≈ 10.1 µM)	0.25 (≈ 0.632 µM)	1 (≈ 2.53 µM)	4 (≈ 10.1 µM)	0.06 (≈ 0.152 µM)	64 (≈ 162 µM)	0.125 (≈ 0.316 µM)	0.06 (≈ 0.152 µM)	0.125 (≈ 0.316 µM)	2 (≈ 5.06 µM)	4 (≈ 10.1 µM)	Cc1c(N2CCC3CCCCC3C2)c(N)cc2c(=O)c(C(=O)O)cn(C3CC3)c12 (stereo not given)	4	0.186	64 (≈ 162 µM)
16 (≈ 41.4 µM)	8 (≈ 20.7 µM)	2 (≈ 5.18 µM)	32 (≈ 82.8 µM)	4 (≈ 10.4 µM)	4 (≈ 10.4 µM)	64 (≈ 166 µM)	16 (≈ 41.4 µM)	4 (≈ 10.4 µM)	4 (≈ 10.4 µM)	1 (≈ 2.59 µM)	16 (≈ 41.4 µM)	Cc1c(N2CCN(C)CC2)c([N+](=O)[O-])cc2c(=O)c(C(=O)O)cn(C3CC3)c12	13.454	4.595	64 (≈ 166 µM)
> 128	16 (≈ 51.1 µM)	16 (≈ 51.1 µM)	64 (≈ 204 µM)	0.25 (≈ 0.798 µM)	8 (≈ 25.5 µM)	> 128	0.25 (≈ 0.798 µM)	8 (≈ 25.5 µM)	16 (≈ 51.1 µM)	16 (≈ 51.1 µM)	16 (≈ 51.1 µM)	Cc1c(N2CCC2)c(N)cc2c(=O)c(C(=O)O)cn(C3CC3)c12	11.313	18.379	> 128

Reference: ChEMBL document CHEMBL1129660, “Studies on 6-aminoquinolones: synthesis and antibacterial evaluation of 6-amino-8-methylquinolones” (J Med Chem, 1996)
